Activity calls are given as the source filed them. The calls are words filed in the database; no cut-off is given here.
How the values were obtained:
PBMC = assay: Immunomodulatory activity in human PBMC assessed as induction of TNFalpha at 100 ug/ml after 24 hrs; format: functional, cell-based
Procedure, shortened: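 Human PBMCs plated at 5 × 10^6 cells/mL; compounds dissolved in PBS added at various concentrations, 37 °C for 24 h. Supernatant cytokines/chemokines quantified with human Luminex multiplex kit.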

[1] = target: T1, Toll-like receptor 7 (Homo sapiens) (UniProt Q9NYK1); assay: Activation of human TLR7 expressed in HEK293XL assessed as fold induction of NF-kappaB activity at 50 ug/ml after 18 hrs by reporter gene assay relative to control
T1 sequence (whole entry): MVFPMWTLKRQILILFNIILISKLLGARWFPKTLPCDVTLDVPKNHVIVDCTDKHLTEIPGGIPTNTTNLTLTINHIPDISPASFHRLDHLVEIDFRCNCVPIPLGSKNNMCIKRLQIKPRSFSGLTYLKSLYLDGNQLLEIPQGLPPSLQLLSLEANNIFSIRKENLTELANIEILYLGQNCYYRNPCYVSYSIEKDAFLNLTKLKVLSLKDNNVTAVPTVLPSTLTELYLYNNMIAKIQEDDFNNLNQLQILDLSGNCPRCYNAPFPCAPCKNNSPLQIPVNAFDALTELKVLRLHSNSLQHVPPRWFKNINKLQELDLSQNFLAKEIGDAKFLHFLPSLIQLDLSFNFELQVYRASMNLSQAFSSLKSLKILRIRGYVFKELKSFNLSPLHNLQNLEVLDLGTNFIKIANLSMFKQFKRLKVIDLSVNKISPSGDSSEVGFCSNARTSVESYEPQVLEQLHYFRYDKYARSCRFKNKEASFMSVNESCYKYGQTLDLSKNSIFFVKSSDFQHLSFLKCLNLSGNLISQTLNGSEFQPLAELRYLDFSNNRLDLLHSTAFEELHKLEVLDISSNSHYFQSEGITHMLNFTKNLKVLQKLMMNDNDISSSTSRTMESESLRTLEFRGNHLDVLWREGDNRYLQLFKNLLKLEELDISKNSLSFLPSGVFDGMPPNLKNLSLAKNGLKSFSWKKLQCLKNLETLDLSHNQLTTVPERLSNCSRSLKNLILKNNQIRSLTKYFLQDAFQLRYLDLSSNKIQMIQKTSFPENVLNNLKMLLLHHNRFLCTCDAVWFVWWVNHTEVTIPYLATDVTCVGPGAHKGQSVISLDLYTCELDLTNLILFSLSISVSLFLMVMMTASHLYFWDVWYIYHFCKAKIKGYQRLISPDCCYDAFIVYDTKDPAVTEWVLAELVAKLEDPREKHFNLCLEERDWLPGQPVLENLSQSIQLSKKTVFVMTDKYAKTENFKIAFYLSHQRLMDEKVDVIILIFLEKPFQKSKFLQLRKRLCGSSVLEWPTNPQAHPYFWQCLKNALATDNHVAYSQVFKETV
Procedure, shortened: (§1)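 HEK293 cells stably expressing human TLR7 or TLR8, transiently transfected with SEAP reporter plasmid; medium replaced, SIMRA compounds added, 18 h incubation. Supernatant SEAP measured by QuantiBlue; expressed as fold increase in NF-κB activity over PBS control. Tabulated data at 50 μg/mL, representative of three independent experiments.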

[2] = Metabolic stability in human serum assessed as full length product remaining after 10 mins by HPLC; format: ADME, cell-free; details: read-out: Stability
Procedure, shortened: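 About 0.5 A260 units compound in 1% human serum in PBS, 37 °C; aliquot taken at 10 min, analysed by anion-exchange HPLC for percent intact full-length product.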

Splenocyte [3] = assay: Immunomodulatory activity in C57BL/6 mouse splenocytes bearing TLR7 receptor assessed as IL12 release at 100 ug/ml after 24 hrs by ELISA; format: functional, cell-based
Procedure, shortened: (§2)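 C57BL/6 splenocytes in RPMI 1640 with 10% FBS, penicillin/streptomycin, 2 mM L-glutamine, plated at 5 × 10^6 cells/mL; compounds in PBS added, 37 °C for 24 h. Supernatant IL-12 and IL-6 by ELISA; representative of three independent experiments.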

Splenocyte [4] = assay: Immunomodulatory activity in C57BL/6 mouse splenocytes bearing TLR7 receptor assessed as IL6 release at 100 ug/ml after 24 hrs by ELISA; format: functional, cell-based; procedure, shortened: as §2
Homo sapiens = species: Homo sapiens; assay: Ratio of human TLR7 activity to human TLR8 activity
Procedure, shortened: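 TLR7/TLR8 ratio computed from fold NF-κB (SEAP reporter) activation in HEK293 cells stably expressing human TLR7 versus TLR8, compounds at 50 μg/mL, 18 h exposure; representative of three independent experiments.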

[5] = target: T2, Toll-like receptor 8 (Homo sapiens) (UniProt Q9NR97); assay: Activation of human TLR8 expressed in HEK293XL assessed as fold induction of NF-kappaB activity at 50 ug/ml after 18 hrs by reporter gene assay relative to control; procedure, shortened: as §1
T2 sequence (whole entry): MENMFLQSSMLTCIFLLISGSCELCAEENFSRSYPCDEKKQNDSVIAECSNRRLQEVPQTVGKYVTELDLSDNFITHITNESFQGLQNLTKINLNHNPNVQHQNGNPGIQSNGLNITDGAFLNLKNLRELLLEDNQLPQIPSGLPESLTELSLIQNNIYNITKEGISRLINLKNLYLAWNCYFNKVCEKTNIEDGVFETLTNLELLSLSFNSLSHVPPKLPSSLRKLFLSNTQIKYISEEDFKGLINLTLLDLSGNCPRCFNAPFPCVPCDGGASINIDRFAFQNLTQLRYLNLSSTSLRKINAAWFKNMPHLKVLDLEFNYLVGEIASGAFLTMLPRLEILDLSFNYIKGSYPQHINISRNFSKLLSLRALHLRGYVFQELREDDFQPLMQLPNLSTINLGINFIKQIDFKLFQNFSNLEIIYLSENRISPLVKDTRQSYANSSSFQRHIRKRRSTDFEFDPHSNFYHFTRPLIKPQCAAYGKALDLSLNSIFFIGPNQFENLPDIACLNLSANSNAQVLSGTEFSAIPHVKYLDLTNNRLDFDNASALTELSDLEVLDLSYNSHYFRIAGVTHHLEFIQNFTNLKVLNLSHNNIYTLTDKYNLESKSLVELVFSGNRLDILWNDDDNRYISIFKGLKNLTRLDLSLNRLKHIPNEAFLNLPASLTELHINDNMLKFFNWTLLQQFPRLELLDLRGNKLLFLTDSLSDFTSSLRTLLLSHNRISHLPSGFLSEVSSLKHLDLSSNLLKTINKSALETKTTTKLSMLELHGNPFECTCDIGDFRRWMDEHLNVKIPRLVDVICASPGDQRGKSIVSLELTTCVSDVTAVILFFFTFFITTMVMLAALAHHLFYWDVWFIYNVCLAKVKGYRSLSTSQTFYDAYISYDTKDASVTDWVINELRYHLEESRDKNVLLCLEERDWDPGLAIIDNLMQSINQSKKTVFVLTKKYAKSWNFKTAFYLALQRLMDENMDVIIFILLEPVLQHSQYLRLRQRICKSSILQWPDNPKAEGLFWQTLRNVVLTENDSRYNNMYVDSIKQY

Row | fold change (FC) [1] | remaining at 10 min [2] | Activity (Splenocyte [3]) | Activity (Splenocyte [4]) | Ratio (Homo sapiens) | fold change (FC) [5] | SMILES | Activity (PBMC)
1 | 22.6 | 87% | Active | Active | 32.3 | 0.7 | Nc1ccn([C@@H]2O[C@H](COP(=O)(S)O[C@H]3[C@@H](O)[C@H](n4cnc5c(N)ncnc54)O[C@@H]3COP(=O)(S)O[C@H]3[C@@H](O)[C@H](n4ccc5c(=O)[nH]c(N)nc54)O[C@@H]3COP(=O)(S)O[C@H]3[C@@H](O)[C@H](n4ccc(=O)[nH]c4=O)O[C@@H]3COP(=O)(S)O[C@H]3[C@@H](O)[C@H](n4ccc5c(=O)[nH]c(N)nc54)O[C@@H]3COP(=O)(S)O[C@H]3[C@@H](O)[C@H](n4cnc5c(N)ncnc54)O[C@@H]3COP(=O)(S)O[C@H]3[C@@H](O)[C@H](n4cnc5c(N)ncnc54)O[C@@H]3CO)[C@@H](OP(=O)(S)OC[C@H]3O[C@@H](n4ccc5c(=O)[nH]c(N)nc54)[C@H](O)[C@@H]3OP(=O)(S)OC[C@H]3O[C@@H](n4ccc(N)nc4=O)[C@H](O)[C@@H]3OP(=O)(S)OC[C@H]3O[C@@H](n4ccc(=O)[nH]c4=O)[C@H](O)[C@@H]3OP(=O)(S)OC[C@H]3O[C@@H](n4ccc(=O)[nH]c4=O)[C@H](O)[C@@H]3OP(=O)(S)OCC(O)COP(=O)(S)O[C@H]3[C@@H](O)[C@H](n4ccc(=O)[nH]c4=O)O[C@@H]3COP(=O)(S)O[C@H]3[C@@H](O)[C@H](n4ccc(=O)[nH]c4=O)O[C@@H]3COP(=O)(S)O[C@H]3[C@@H](O)[C@H](n4ccc(N)nc4=O)O[C@@H]3COP(=O)(S)O[C@H]3[C@@H](O)[C@H](n4ccc5c(=O)[nH]c(N)nc54)O[C@@H]3COP(=O)(S)O[C@H]3[C@@H](O)[C@H](n4ccc(N)nc4=O)O[C@@H]3COP(=O)(S)O[C@H]3[C@@H](O)[C@H](n4cnc5c(N)ncnc54)O[C@@H]3COP(=O)(S)O[C@H]3[C@@H](O)[C@H](n4ccc5c(=O)[nH]c(N)nc54)O[C@@H]3COP(=O)(S)O[C@H]3[C@@H](O)[C@H](n4ccc(=O)[nH]c4=O)O[C@@H]3COP(=O)(S)O[C@H]3[C@@H](O)[C@H](n4ccc5c(=O)[nH]c(N)nc54)O[C@@H]3COP(=O)(S)O[C@H]3[C@@H](O)[C@H](n4cnc5c(N)ncnc54)O[C@@H]3COP(=O)(S)O[C@H]3[C@@H](O)[C@H](n4cnc5c(N)ncnc54)O[C@@H]3CO)[C@H]2O)c(=O)n1 (some centres undefined) | 26.2 pg/mL
2 | 21.5 | 87% | Active | Active | 53.8 | 0.4 | Nc1ccn([C@@H]2O[C@H](COP(=O)(S)O[C@H]3[C@@H](O)[C@H](n4cnc5c(N)ncnc54)O[C@@H]3COP(=O)(S)O[C@H]3[C@@H](O)[C@H](n4cnc5c(N)ncnc54)O[C@@H]3CO)[C@@H](OP(=O)(S)OC[C@H]3O[C@@H](n4ccc(=O)[nH]c4=O)[C@H](O)[C@@H]3OP(=O)(S)OC[C@H]3O[C@@H](n4ccc5c(=O)[nH]c(N)nc54)[C@H](O)[C@@H]3OP(=O)(S)OC[C@H]3O[C@@H](n4cnc5c(N)ncnc54)[C@H](O)[C@@H]3OP(=O)(S)OC[C@H]3O[C@@H](n4ccc(N)nc4=O)[C@H](O)[C@@H]3OP(=O)(S)OC[C@H]3O[C@@H](n4ccc5c(=O)[nH]c(N)nc54)[C@H](O)[C@@H]3OP(=O)(S)OC[C@H]3O[C@@H](n4ccc(N)nc4=O)[C@H](O)[C@@H]3OP(=O)(S)OC[C@H]3O[C@@H](n4ccc(=O)[nH]c4=O)[C@H](O)[C@@H]3OP(=O)(S)OC[C@H]3O[C@@H](n4ccc(=O)[nH]c4=O)[C@H](O)[C@@H]3OP(=O)(S)OCC(O)COP(=O)(S)O[C@H]3[C@@H](O)[C@H](n4ccc(=O)[nH]c4=O)O[C@@H]3COP(=O)(S)O[C@H]3[C@@H](O)[C@H](n4ccc(=O)[nH]c4=O)O[C@@H]3COP(=O)(S)O[C@H]3[C@@H](O)[C@H](n4ccc(N)nc4=O)O[C@@H]3COP(=O)(S)O[C@H]3[C@@H](O)[C@H](n4ccc5c(=O)[nH]c(N)nc54)O[C@@H]3COP(=O)(S)O[C@H]3[C@@H](O)[C@H](n4ccc(N)nc4=O)O[C@@H]3COP(=O)(S)O[C@H]3[C@@H](O)[C@H](n4cnc5c(N)ncnc54)O[C@@H]3COP(=O)(S)O[C@H]3[C@@H](O)[C@H](n4ccc5c(=O)[nH]c(N)nc54)O[C@@H]3COP(=O)(S)O[C@H]3[C@@H](O)[C@H](n4ccc(=O)[nH]c4=O)O[C@@H]3COP(=O)(S)O[C@H]3[C@@H](O)[C@H](n4ccc(N)nc4=O)O[C@@H]3COP(=O)(S)O[C@H]3[C@@H](O)[C@H](n4cnc5c(N)ncnc54)O[C@@H]3COP(=O)(S)O[C@H]3[C@@H](O)[C@H](n4cnc5c(N)ncnc54)O[C@@H]3CO)[C@H]2O)c(=O)n1 (some centres undefined) | 20.3 pg/mL

From ChEMBL document CHEMBL1154352, “Toll-like receptor 7 selective synthetic oligoribonucleotide agonists: synthesis and structure-activity relationship studies” (J Med Chem, 2009)
